Drawing on the RNAGym collection of RNA variant scans (doi:10.1126/science.aae0568), this text covers yeast fitness for 38 variants.

The labels stand for the following.
B1: tRNA (parent)
chain: GUUCCGUUGGCGUAAUGGUAACGCGUCUCCCUCCUAAGGAGAAGACUGCGGGUUCGAGUCCCGUACGGAACG

Variants at the floor of the assay were thinned out. Some results are limits rather than exact numbers.

In this data set the parent is B1. The data set can be described thus: yeast fitness relative to wild type (ratio to wild type); higher = fitter; tRNA-Arg(CCU), competitive growth, 37 C, YPD. The essentials:
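Variants of the tRNA-Arg(CCU) gene were chemically synthesised with a 3% per-site mutation rate across 69 sites and placed at the native genomic locus in Saccharomyces cerevisiae. Six parallel replicates of the pooled strains were competed in YPD at 37°C for 24 hours, and gene amplicons from the start and end populations were read by 100-nucleotide paired-end sequencing. Darwinian fitness relative to wild type was derived from changes in genotype frequencies. Genotypes required ≥ 100 starting reads, and estimates < 0.5 were set to 0.5.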
On to GUUCCGUUGGCGUAAUGGUAACGCGACUCCCUCCUAAGGAGAACACUGCGGGUUCGAGUCCCGUACUGAACG [U26A G44C G67U], for which the yeast fitness stood at 0.593.

Regarding GUUCCGUUGGCGUAAUGGUAACGCGACUCCCUCCUAACGAGAAGACGGCGGGUUCGAAUCCCGUACGGAACG [U26A G38C U47G G58A], the yeast fitness is at most 0.5.

As to GUUCCGUUGGCGUAAUGGUAACGCGACUCCCUCCUAAGGAGAAGACUGCGGGUUCGAGUCCCGUACCGAACG [U26A G67C], the yeast fitness was 0.829.

With GUUCCGUUGGCGUAAUGGUAACGCGACUCCCUCCUAAGGAGAAGACUGCGGGUUCGAGUCCCGUACUGAACG [U26A G67U], the yeast fitness amounted to 0.632.

Consider GUUCCGUUGGCGUAAUGGUAACGCGACUCCCUCCUAAGGAGAAGACUGCGGGUUCGAGUCCCAUACGGAACG [U26A G63A], for which the yeast fitness was 0.86.

Take GUUCCGUUGGCGUAAUGGUAACGCGACUCCCUCCUAAGGAGAAGACUGCGGGUUCGAGUCCCCUACGGAACG [U26A G63C]: the yeast fitness came to 0.683.

With GUUCCGUUGGCGUAAUGGUAACGCGACUCCCUCCUAAGGAGAAGACUGCGGGUUCGAGUCCUGUACAGAACG [U26A C62U G67A], the yeast fitness is 0.648.

GUUCCGUUGGCGUAAUGGUAACGCGACUCCCUCCUAAGGAGAAGACUGCGGGUUCGAGUCCUGUACGGAACG [U26A C62U]: the yeast fitness came to 0.934.

As to GUUCCGUUGGCGUAAUGGUAACGCGACUCCCUCCUAAGGAGAAGACUGCGGGUUCGAGUCCGGUACGGAACG [U26A C62G], the yeast fitness was 0.69.

Regarding GUUCCGUUGGCGUAAUGGUAACGCGACUCCCUCCUAAGGAGAAGACUAGGGGUUCGAGUCCCGUACGGAACG [U26A G48A C49G], the yeast fitness was determined as 0.552.

On to GUUCCGUUGGCGUAAUGGUAACGCGACUCCCUCCUAAGGAGAACACUGCGGGUUCGAGUCCUGUACGGAACG [U26A G44C C62U], for which the yeast fitness is 0.622.

Take GUUCCGUUGGCGUAAUGGUAACGCGACUCCCUCCUAAGGAGAACACUGCGGGUUCGAGUCCAGUACGGAACG [U26A G44C C62A]: the yeast fitness worked out at 0.598.

In the case of GUUCCGUUGGCGUAAUGGUAACGCGACUCCCUCCUAAGGAAAAGACUGCGGGUUCGAGUCCCGUACGGAACG [U26A G41A], the yeast fitness is 0.818.

Turning to GUUCCGUUGGCGUAAUGGUAACGCGACUCCCUCCUAAGGAGAAGACUGCGGGUUCGAGUCACGUACGGAACG [U26A C61A], the yeast fitness is 0.656.

In the case of GUUCCGUUGGCGUAAUGGUAACGCGACUCCCUCCUAAGGAGAAGACUGCGGGUUCGAGUCUCGUACGGAACG [U26A C61U], the yeast fitness came to 0.817.

As for GUUCCGUUGGCGUAAUGGUAACGCGACUCCCUCCUAAGCAGAAGACUACGGGUUCGAGUGCCGUACGGAACG [U26A G39C G48A C60G], the yeast fitness is at most 0.5.

GUUCCGUUGGCGUAAUGGUAACGCGACUCCCUCCUAAGGAGAACACUGCGGGUUCGAGUCCCGUACGCAACG [U26A G44C G68C]: the yeast fitness worked out at 0.563.

Consider GUUCCGUUGGCGUAAUGGUAACGCGACUCCCUCCUAAGGAGAAGACUGCGGGUUGGAGUCCCGUACGGAACG [U26A C55G], for which the yeast fitness worked out at 0.571.

In the case of GUUCCGUUGGCGUAAUGGUAACGCGACUCCCUCCUAAGGAUAAGACUGCGGGUUUGAGUCCCGUACGGAACG [U26A G41U C55U], the yeast fitness is at most 0.5.

As for GUUCCGUUGGCGUAAUGGUAACGCGACACCUUCCUAAGGAGAAGACUGCGGGUUUGAGUCCCGUAGGGAACG [U26A U28A C31U C55U C66G], the yeast fitness is at most 0.5.

With GUUCCGUUGGCGUAAUGGUAACGCGACUCCCUCCUAAGGAGAAGACUGCGGGUUCGAGUCCCGUACGCAACG [U26A G68C], the yeast fitness was found to be 0.82.

With GUUCCGUUGGCGUAAUGGUAACGCGACUCCCUCCUAAGGAGAAGACUGCGGGUUCGAGUCCCGUACGAAACG [U26A G68A], the yeast fitness turned out to be 0.779.

GUUCCGUUGGCGUAAUGGUAACGCGACUCCCUCCUAACGAGAAGUCUGCGGGUUUGAGUCCCGUACGGAACG [U26A G38C A45U C55U]: the yeast fitness was at most 0.5.

On to GUUCCGUUGGCGUAAUGGUAACGCGACACCUUCCUAAGGAGAAGACUGCGAGUUCGAGUCCCGUACGGAACG [U26A U28A C31U G51A], for which the yeast fitness was at most 0.5.

As for GUUCCGUUGGCGUAAUGGUAACGCGACUCCCUCCUAAGGAGAAGACUGCGGGUUCGAGUCCCGUAAGGCACG [U26A C66A A69C], the yeast fitness is at most 0.5.

Consider GUUCCGUUGGCGUAAUGGUAACGCGACUCCCACCUAAGGAGAAGACUGCGGGUUCGAGUCCCGUACGGAACG [U26A U32A], for which the yeast fitness stood at 0.805.

Turning to GUUCCGUUGGCGUAAUGGUAACGCGACUCCCCCCUAAGGAGAAGACUGCGGGUUCGAGUCCCGUACGGAACG [U26A U32C], the yeast fitness was found to be 0.936.

For the variant GUUCCGUUGGCGUAAUGGUAACGCGACCCGCUCCUACGGAGAAGACUGCGGGUUCGAGUCCCGUACGGAACG [U26A U28C C30G A37C], the yeast fitness is at most 0.5.

With GUUCCGUUGGCGUAAUGGUAACGCGACUCCCUCCUAAGGAGAACACUGCGGGUUCGAGUCCCGUACGGAACG [U26A G44C], the yeast fitness is 0.886.

For the variant GUUCCGUUGGCGUAAUGGUAACGCGACUCCCUCCUAAGGAGAAGACUGCGGGUUCGAAUCCCGUACGGAACG [U26A G58A], the yeast fitness stood at 0.928.

As to GUUCCGUUGGCGUAAUGGUAACGCGACUCCCUCCUAAGGAAAAGACUGCGGGUUCGAGUCCCGUAAGGAACG [U26A G41A C66A], the yeast fitness is at most 0.5.

Turning to GUUCCGUUGGCGUAAUGGUAACGCGACUCCCUCCUAAGGAGAACACUGCGGGUUCGAGUCCCGUGCGGAACG [U26A G44C A65G], the yeast fitness is 0.573.

For the variant GUUCCGUUGGCGUAAUGGUAACGCGACUCCCUCCUAAGGAGAAGACUGCGGAUUCGAGUCCCGUACGGAUCG [U26A G52A A70U], the yeast fitness was at most 0.5.

Take GUUCCGUUGGCGUAAUGGUAACGCGACACCUUCCUAAGGAGAAGACUGCGGGUUCGAGUCCCGUACAGAACG [U26A U28A C31U G67A]: the yeast fitness is at most 0.5.

Regarding GUUCCGUUGGCGUAAUGGUAACGCGACUCCCUCCUAACGAGAAGACGGCGGGUUCGAGUCCCGUACGGAACG [U26A G38C U47G], the yeast fitness is at most 0.5.

Consider GUUCCGUUGGCGUAAUGGUAACGCGACUCCCUCCUAAGGAGAAGACUGCGGGUUCGAGUGCCGUACGGAACG [U26A C60G], for which the yeast fitness is 0.691.

In the case of GUUCCGUUGGCGUAAUGGUAACGCGACUCCCUCCUAAGCAGAAGACUGCGGGUUCGAGUCCCGUACGGAACG [U26A G39C], the yeast fitness was found to be 0.751.

In the case of GUUCCGUUGGCGUAAUGGUAACGCGACUCCCUCCUAAGGACAAGACUGCGGGUUCGAGUCCCGUAAGGACCG [U26A G41C C66A A70C], the yeast fitness is 0.663.
